In one experiment the target is T1, PTP1B (Homo sapiens, UniProt P18031).
T1 sequence (P18031 1-435): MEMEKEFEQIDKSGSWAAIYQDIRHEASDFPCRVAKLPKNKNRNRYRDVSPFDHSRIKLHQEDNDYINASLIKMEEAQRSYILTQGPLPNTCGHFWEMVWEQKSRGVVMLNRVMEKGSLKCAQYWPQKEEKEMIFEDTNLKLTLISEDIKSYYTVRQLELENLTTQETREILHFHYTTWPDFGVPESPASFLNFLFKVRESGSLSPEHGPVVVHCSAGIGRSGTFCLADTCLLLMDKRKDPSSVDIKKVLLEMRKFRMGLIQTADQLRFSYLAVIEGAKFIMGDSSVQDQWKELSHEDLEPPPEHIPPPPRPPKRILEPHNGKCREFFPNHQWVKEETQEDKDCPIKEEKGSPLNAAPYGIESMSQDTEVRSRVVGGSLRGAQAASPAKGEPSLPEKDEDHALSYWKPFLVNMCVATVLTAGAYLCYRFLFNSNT
The experiment in a line: PTP-catalyzed pNPP hydrolysis, PTP1B. In kind it is biochemical. The method, boiled down: (§1)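 pNPP hydrolysis was run at 25 °C in 50 mM 3,3-dimethylglutarate, pH 7.0, 1 mM EDTA, ionic strength 0.15 M (NaCl). pNPP was fixed at each enzyme's experimentally determined Km, and reactions were started with enzyme. They were quenched with NaOH and corrected with no-enzyme controls. p-Nitrophenol was read at 405 nm. IC50 was fitted from AI/A0 = IC50/(IC50+[I]).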

A further experiment relates to panel of PTPs. As to the kind of experiment: Screen against a panel of PTPs at 10 µM. In kind it is biochemical. Particulars: 10 µM compound, pNPP, pH 7, 25 °C.
The target in the next experiment is T2, Cdc14A (Homo sapiens, UniProt Q9UNH5).
T2 sequence (Q9UNH5 1-594): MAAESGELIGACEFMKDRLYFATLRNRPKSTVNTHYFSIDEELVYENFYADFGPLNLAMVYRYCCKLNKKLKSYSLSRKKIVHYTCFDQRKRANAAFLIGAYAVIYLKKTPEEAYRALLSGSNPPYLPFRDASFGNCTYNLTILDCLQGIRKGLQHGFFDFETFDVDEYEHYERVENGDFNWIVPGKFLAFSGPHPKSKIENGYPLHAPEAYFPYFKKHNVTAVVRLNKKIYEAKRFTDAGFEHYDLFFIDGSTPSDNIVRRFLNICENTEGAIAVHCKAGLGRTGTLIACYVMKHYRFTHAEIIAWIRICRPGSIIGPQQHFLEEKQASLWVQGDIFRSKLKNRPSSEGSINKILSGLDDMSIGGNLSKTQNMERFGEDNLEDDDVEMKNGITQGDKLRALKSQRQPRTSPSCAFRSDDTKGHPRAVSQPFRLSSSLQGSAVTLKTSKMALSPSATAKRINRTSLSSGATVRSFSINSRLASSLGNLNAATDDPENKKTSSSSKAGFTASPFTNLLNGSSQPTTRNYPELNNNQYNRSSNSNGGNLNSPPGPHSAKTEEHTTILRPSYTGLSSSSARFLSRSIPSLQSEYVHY
The experiment in a line: PTP-catalyzed pNPP hydrolysis, Cdc14A. The class given is biochemical. The method, boiled down:
as §1

For a further experiment, the system named is Jurkat T cells. The experiment in a line: TCR-mediated tyrosine phosphorylation in Jurkat T cells. The class given is cell-based. The note with it: 2 h pretreatment (2 µM; TTN 2–4 µM), 10 µg/mL anti-CD3.
The next experiment concerns the target PTPα (Homo sapiens, UniProt P18433). The experiment in a line: PTP-catalyzed pNPP hydrolysis, PTPα. The class given is biochemical. The method, boiled down: as §1
Experiment [1] has as its system SHP2/E76K-expressing hematopoietic progenitors. The class given is cell-based. Particulars: 2 µM for 24 hours, GM-CSF 1 ng/mL, [3H] thymidine. The method, boiled down:
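Transduced, EGFP-sorted bone marrow low-density mononuclear cells (empty vector, wild-type SHP2 or SHP2/E76K) were serum- and growth factor-starved for 6 h. They were then cultured in complete medium with GM-CSF 1 ng/mL, with DMSO or 2 µM test compound, for 24 h. Cells were pulsed with [3H]thymidine to measure proliferation. Two independent experiments, cultures in triplicate.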

The target of another experiment is T3, HePTP (Homo sapiens, UniProt P35236).
T3 sequence (P35236 1-360): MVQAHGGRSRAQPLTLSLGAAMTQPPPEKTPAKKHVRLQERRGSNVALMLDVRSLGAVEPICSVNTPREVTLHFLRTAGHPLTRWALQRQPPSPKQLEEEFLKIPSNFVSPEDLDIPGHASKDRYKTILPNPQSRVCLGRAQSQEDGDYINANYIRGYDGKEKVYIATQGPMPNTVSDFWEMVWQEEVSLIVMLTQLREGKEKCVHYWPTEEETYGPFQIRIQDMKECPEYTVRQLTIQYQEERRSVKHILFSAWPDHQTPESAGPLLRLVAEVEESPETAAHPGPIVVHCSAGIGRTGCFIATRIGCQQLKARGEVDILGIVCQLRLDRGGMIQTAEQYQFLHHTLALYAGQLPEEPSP
The experiment in a line: PTP-catalyzed pNPP hydrolysis, HePTP. In kind it is biochemical. The method, boiled down:
as §1

Another experiment has as its system human primary T-cell. The note with it: ref Shim et al., 2002; cited from earlier work.
For experiment [2], the system named is transduced bone marrow LDMNCs (MIEG3, wild-type SHP2, SHP2/E76K). The experiment in a line: Methylcellulose colony assay, GM-CSF-stimulated monocytic differentiation. In kind it is cell-based. The note with it: 2 µM, GM-CSF 1 ng/mL, 7 days, all cell types. The method, boiled down:
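Transduced, EGFP-sorted bone marrow low-density mononuclear cells were plated at 8000 cells/mL in 0.9% methylcellulose medium (IMDM, 2 mM glutamine, 80 µM β-mercaptoethanol, 30% FBS) with GM-CSF 1 ng/mL, ± 2 µM test compound. Cultures were kept at 37 °C, 5% CO2 for 7 days. Total colonies and CFU-GM vs CFU-M morphology were scored by light microscopy; n=2.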

For another experiment, the target named is VHR (Homo sapiens, UniProt P51452). The experiment in a line: PTP-catalyzed pNPP hydrolysis, VHR. The class given is biochemical. The method, boiled down: as §1

“And” between values parts separate entries of the source, which are not always exact repeats. Identical values can stand only once.

PTPα, sequence (P18433 20-802): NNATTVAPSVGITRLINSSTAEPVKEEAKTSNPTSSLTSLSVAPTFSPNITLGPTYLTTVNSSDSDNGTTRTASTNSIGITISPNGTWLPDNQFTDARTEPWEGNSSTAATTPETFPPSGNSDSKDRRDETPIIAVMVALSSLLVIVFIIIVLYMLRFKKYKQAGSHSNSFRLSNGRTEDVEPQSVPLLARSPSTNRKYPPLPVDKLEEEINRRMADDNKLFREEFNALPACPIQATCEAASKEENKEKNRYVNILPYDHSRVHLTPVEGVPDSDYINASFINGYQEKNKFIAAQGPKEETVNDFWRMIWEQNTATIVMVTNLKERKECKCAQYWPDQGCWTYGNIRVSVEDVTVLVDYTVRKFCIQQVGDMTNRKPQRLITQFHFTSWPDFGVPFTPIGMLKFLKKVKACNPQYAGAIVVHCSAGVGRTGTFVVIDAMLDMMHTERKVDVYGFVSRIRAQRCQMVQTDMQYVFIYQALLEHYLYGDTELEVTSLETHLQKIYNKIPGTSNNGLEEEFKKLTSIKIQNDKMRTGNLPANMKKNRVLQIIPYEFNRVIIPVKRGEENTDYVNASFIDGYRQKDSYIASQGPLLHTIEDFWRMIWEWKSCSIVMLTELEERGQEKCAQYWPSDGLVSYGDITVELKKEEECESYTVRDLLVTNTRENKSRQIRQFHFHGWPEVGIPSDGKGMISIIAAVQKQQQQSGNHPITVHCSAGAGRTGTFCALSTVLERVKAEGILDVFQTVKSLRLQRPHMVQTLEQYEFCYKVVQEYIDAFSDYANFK
VHR, sequence (P51452 whole entry, species assumed): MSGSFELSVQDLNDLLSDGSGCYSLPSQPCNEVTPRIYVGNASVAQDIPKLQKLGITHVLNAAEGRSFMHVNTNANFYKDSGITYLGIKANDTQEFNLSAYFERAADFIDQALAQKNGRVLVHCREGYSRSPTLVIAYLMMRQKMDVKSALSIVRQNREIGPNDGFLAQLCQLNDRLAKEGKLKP

The IC50 is the concentration needed to halve the response being measured. A lower IC50 goes with inhibition by little substance. Turning to `C=C/C(=C/C(=O)C[C@H](C)C[C@@H](C)CC[C@H](O)[C@H](C)C(=O)C[C@@H](O)[C@H](C)[C@@H](C)OC(=O)C[C@@H](O)C1=C(C)C(=O)OC1=O)CC` [TTN, tautomycetin], the IC50 on PTP1B is 41.2 ± 4.4 µM; against Cdc14A, greater than 50 µM; on PTPα it was greater than 50 µM; on HePTP, greater than 50 µM; against VHR it was greater than 50 µM. In the experiment with panel of PTPs, the “inhibition of the rest of the PTP panel (other than SHP2)” value was less than 30%. The “effect on TCR-mediated tyrosine phosphorylation” value with Jurkat T cells is “efficiently attenuated”. Besides, the “effect on proliferation of SHP2/E76K-expressing progenitors” value in experiment [1] is “effectively reduced”. In the experiment on human primary T-cell, the “concentration inhibiting human primary T-cell tyrosine phosphorylation” value is 1 µg/mL and 1.65 µM. For the same molecule, the “effect on development of CFU-M” value in experiment [2] is “reduced in all cells types”.

(Values after article PMC3034256 (Chemistry & biology, 2011).)
